Results taken from ChEMBL document CHEMBL3779810, “Potent, Selective, and Orally Bioavailable Inhibitors of VPS34 Provide Chemical Tools to Modulate Autophagy in Vivo” (ACS Med Chem Lett, 2016).
Activity calls are given as the source filed them. The rule behind the calls is not given here.

Assays:
[1] = biological target: Phosphatidylinositol 4,5-bisphosphate 3-kinase catalytic subunit beta isoform (Homo sapiens, UniProt P42338); assay: Inhibition of PI3Kbeta (unknown origin)
[2] = biological target: Phosphatidylinositol 4-kinase beta (Homo sapiens, UniProt Q9UBF8); assay: Inhibition of PI4Kbeta (unknown origin)
Sequence of Phosphatidylinositol 4-kinase beta (Q9UBF8 whole entry, canonical isoform): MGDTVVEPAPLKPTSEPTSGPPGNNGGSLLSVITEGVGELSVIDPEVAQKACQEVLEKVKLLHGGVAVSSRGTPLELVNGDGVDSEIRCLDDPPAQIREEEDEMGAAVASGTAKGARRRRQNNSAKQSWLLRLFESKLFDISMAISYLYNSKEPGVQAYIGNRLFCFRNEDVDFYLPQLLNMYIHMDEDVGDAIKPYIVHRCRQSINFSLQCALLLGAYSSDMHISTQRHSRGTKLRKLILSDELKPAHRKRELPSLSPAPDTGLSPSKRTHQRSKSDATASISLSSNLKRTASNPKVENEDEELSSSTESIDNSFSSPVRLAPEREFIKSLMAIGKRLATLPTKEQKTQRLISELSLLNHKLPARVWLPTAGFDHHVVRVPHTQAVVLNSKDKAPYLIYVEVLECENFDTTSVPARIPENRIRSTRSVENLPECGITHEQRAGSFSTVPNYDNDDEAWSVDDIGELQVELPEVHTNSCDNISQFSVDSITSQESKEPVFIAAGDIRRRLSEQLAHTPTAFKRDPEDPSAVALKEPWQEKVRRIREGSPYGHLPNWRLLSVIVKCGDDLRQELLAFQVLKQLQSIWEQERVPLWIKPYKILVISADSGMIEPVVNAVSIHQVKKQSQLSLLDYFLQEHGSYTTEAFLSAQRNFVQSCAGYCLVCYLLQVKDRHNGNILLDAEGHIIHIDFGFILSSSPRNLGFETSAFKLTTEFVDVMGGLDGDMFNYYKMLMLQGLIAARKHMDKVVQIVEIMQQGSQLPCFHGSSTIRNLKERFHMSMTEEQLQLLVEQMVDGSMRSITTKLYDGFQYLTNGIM

[3] = biological target: T1, Phosphatidylinositol 4,5-bisphosphate 3-kinase catalytic subunit delta isoform (Homo sapiens, UniProt O00329); assay: Inhibition of PI3Kdelta (unknown origin)
T1 sequence (O00329 whole entry): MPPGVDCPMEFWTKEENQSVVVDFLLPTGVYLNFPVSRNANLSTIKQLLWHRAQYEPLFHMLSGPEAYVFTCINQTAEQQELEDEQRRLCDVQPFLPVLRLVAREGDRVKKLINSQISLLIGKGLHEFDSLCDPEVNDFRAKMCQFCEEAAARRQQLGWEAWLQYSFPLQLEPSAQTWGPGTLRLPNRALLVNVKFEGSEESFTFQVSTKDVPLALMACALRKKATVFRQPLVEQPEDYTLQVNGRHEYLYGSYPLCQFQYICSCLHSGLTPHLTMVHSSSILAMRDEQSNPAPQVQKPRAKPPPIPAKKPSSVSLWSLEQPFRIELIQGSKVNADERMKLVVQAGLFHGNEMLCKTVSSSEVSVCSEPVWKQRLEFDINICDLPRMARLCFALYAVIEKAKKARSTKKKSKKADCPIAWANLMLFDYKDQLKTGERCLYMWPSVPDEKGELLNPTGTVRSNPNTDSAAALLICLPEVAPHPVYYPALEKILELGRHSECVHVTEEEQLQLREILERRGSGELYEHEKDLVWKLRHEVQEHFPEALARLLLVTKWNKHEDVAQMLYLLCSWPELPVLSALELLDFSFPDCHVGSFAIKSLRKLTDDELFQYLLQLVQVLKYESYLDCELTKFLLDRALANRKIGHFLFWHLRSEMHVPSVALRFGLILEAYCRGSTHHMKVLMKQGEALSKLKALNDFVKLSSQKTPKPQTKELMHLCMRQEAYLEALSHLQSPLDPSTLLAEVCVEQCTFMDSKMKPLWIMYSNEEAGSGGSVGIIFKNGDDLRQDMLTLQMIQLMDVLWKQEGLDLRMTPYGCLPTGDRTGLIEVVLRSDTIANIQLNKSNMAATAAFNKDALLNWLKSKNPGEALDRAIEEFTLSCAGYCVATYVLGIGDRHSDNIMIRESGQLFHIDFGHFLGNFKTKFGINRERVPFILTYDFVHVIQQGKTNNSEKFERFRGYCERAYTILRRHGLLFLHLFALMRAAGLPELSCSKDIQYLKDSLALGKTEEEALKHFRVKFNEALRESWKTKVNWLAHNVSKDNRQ

[4] = Intrinsic clearance in mouse liver microsomes by LC-MS/MS analysis; type: ADME; conditions: read-out: CLH
[5] = biological target: Phosphatidylinositol 4,5-bisphosphate 3-kinase catalytic subunit gamma isoform (Homo sapiens, UniProt P48736); assay: Inhibition of PI3Kgamma (unknown origin)
Sequence of Phosphatidylinositol 4,5-bisphosphate 3-kinase catalytic subunit gamma isoform (P48736 whole entry, canonical isoform): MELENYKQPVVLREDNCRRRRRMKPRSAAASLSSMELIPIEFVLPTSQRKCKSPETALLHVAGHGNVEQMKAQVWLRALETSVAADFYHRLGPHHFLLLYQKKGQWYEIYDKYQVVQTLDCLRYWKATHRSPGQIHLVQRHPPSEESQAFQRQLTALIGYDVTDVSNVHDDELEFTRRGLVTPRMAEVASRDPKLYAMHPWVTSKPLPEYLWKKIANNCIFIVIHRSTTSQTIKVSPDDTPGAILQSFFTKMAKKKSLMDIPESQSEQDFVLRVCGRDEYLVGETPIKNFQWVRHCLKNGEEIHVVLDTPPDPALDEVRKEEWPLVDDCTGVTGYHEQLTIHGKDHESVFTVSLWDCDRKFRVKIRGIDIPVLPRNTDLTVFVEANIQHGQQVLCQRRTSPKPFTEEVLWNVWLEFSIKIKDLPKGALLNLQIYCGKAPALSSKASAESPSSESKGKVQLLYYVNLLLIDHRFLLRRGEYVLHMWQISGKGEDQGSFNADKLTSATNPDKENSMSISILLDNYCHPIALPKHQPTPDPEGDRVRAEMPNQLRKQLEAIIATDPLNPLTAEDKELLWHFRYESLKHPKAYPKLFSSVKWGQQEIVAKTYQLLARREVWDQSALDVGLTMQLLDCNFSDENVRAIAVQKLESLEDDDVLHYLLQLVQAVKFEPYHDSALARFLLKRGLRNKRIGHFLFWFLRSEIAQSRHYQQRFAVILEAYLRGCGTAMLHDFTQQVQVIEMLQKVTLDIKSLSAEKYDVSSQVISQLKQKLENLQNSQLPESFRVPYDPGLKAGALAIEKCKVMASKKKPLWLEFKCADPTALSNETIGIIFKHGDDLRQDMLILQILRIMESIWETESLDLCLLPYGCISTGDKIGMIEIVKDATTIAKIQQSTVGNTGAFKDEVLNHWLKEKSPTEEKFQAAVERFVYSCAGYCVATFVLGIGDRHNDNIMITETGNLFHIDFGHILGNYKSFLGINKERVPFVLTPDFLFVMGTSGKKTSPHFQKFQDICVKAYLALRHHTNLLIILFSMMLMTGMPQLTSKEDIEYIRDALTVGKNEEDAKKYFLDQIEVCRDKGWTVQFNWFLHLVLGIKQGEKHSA

[6] = biological target: Phosphatidylinositol 4,5-bisphosphate 3-kinase catalytic subunit alpha isoform (Homo sapiens, UniProt P42336); assay: Inhibition of PI3Kalpha (unknown origin)
Sequence of Phosphatidylinositol 4,5-bisphosphate 3-kinase catalytic subunit alpha isoform (P42336 whole entry, canonical isoform): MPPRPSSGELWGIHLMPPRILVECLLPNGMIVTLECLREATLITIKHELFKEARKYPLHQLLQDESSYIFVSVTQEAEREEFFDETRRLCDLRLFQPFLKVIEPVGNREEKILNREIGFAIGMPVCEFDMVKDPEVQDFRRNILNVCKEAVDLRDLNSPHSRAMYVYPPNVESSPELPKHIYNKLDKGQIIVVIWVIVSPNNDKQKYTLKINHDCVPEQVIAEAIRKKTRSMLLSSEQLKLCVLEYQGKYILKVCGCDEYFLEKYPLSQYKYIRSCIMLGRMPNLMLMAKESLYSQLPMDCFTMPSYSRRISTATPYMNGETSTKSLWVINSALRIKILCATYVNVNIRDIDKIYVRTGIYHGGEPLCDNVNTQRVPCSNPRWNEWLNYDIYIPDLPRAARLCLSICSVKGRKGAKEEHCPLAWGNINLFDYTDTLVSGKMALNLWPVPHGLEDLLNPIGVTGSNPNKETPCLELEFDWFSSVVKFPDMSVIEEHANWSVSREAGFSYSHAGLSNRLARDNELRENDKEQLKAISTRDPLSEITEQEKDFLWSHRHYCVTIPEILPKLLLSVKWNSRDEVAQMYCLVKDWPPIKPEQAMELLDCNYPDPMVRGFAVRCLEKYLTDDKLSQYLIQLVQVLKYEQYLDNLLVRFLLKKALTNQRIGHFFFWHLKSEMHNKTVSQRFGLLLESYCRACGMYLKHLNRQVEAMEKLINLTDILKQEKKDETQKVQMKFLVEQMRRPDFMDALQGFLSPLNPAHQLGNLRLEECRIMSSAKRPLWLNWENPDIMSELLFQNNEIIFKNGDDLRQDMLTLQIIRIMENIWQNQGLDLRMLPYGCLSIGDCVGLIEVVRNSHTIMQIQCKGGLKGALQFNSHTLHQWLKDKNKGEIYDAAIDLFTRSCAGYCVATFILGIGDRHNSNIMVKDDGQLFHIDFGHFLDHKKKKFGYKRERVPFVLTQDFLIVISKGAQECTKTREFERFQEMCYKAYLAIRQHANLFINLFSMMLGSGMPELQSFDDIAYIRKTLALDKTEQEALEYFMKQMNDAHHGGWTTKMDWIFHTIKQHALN

[7] = biological target: T2, Phosphatidylinositol 3-kinase catalytic subunit type 3 (Homo sapiens, UniProt Q8NEB9); assay: Inhibition of VPS34 in human U2OS cells incubated for 2 hrs by GFP-FYVE reporter gene assay; type: cell-based
T2 sequence (Q8NEB9 whole entry): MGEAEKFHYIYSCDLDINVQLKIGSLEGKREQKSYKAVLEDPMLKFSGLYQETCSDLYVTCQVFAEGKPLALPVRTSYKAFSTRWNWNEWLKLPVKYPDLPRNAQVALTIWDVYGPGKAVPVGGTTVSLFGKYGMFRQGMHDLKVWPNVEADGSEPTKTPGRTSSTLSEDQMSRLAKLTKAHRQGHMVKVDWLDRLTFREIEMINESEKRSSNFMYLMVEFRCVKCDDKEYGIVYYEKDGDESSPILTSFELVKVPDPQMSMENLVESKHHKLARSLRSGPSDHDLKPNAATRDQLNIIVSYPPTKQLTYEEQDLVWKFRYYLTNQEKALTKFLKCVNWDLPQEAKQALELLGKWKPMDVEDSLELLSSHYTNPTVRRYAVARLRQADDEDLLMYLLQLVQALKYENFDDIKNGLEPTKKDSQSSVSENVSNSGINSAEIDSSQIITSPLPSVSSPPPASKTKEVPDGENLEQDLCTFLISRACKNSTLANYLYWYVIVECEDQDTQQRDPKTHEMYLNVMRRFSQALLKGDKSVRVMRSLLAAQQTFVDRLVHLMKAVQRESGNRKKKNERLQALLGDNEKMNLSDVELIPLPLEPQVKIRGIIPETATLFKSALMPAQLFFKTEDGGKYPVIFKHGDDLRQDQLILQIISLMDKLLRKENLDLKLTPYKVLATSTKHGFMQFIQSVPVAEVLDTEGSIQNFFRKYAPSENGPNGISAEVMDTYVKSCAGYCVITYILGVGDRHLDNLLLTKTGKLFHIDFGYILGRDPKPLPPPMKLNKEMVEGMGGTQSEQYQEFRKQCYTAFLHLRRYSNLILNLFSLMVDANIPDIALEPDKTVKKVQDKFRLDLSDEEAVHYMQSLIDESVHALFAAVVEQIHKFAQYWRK

[8] = biological target: T2, Phosphatidylinositol 3-kinase catalytic subunit type 3; assay: Inhibition of recombinant human VPS34 using L-alpha-phosphatidylinositol as substrate incubated for 10 mins by luminescence based ATP detection assay
In short: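 VPS34 biochemical IC50 was measured with a luminescence-based ATP detection read-out.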

[9] = biological target: T2, Phosphatidylinositol 3-kinase catalytic subunit type 3; assay: Inhibition of VPS34 in human DLD1 cells assessed as prevention of FTH1 protein degradation at 1 to 10 uM incubated for 24 hrs by Western blot analysis; type: cell-based; conditions: DLD-1
[10] = system: Mus musculus; assay: Inhibition of autophagy in athymic nude mouse xenografted with human RKO cells assessed as accumulation of LC3-2 protein at 50 mg/kg, po bid for 7 days by SDS-PAGE analysis; type: functional, organism-based; conditions: TDE = time-dependent effect
In short: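 Nude mice bearing RKO colon cancer tumors were dosed orally at 50 mg/kg twice daily (BID) for 7 days. LC3-II in tumor samples was followed over time by immunoblot, one lane per individual mouse.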

[11] = system: RKO; assay: Antitumor activity against human RKO cells xenografted in athymic nude mouse assessed as reduction in tumor volume at 50 mg/kg, po bid for 7 days; type: functional, organism-based
[12] = Tmax in C57BL/6 mouse at 10 mg/kg, po; type: ADME, organism-based; conditions: in vivo
In short: (§1)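 Pharmacokinetics in C57BL/6 mice after a single dose, either intravenous at 2 mg/kg or oral at 10 mg/kg. Mean parameters reported: AUCinf, CL, Vdss, t1/2, Tmax, Cmax and F. Clearance was also expressed as a percentage of hepatic blood flow.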

[13] = biological target: T2, Phosphatidylinositol 3-kinase catalytic subunit type 3; assay: Inhibition of VPS34 in human DLD1 cells assessed as prevention of NCOA4 protein degradation at 1 to 10 uM incubated for 24 hrs by Western blot analysis; type: cell-based; conditions: DLD-1
[14] = biological target: T2, Phosphatidylinositol 3-kinase catalytic subunit type 3; assay: Inhibition of VPS34 in human DLD1 cells assessed as increase in LC3-1 protein expression at 1 to 10 uM incubated for 24 hrs by Western blot analysis; type: cell-based; conditions: DLD-1
[15] = organism: Homo sapiens; assay: Selectivity ratio of IC50 for PI3Kalpha (unknown origin) to recombinant human VPS34
[16] = organism: Homo sapiens; assay: Selectivity ratio of IC50 for PI3Kgamma (unknown origin) to recombinant human VPS34
[17] = biological target: T2, Phosphatidylinositol 3-kinase catalytic subunit type 3; assay: Inhibition of VPS34 in human DLD1 cells assessed as increase in LC3-2 protein expression at 1 to 10 uM incubated for 24 hrs by Western blot analysis; type: cell-based; conditions: DLD-1
[18] = Oral bioavailability in C57BL/6 mouse at 10 mg/kg; type: ADME, organism-based; conditions: in vivo; in short: as §1
[19] = organism: Homo sapiens; assay: Selectivity ratio of IC50 for TAK1 (unknown origin) to recombinant human VPS34
[20] = AUC (0 to infinity) in C57BL/6 mouse at 10 mg/kg, po; type: ADME, organism-based; set-up: dose 10 mg/kg, route oral, time infinity; conditions: in vivo; in short: as §1
[21] = biological target: T2, Phosphatidylinositol 3-kinase catalytic subunit type 3; assay: Inhibition of VPS34 in human DLD1 cells assessed as prevention of NBR1 protein degradation at 1 to 10 uM incubated for 24 hrs by Western blot analysis; type: cell-based; conditions: DLD-1
[22] = Half life in C57BL/6 mouse at 2 mg/kg, iv; type: ADME, organism-based; conditions: in vivo; in short: as §1
[23] = Clearance in C57BL/6 mouse at 2 mg/kg, iv; type: ADME, organism-based; conditions: in vivo; in short: as §1
[24] = organism: Homo sapiens; assay: Selectivity ratio of IC50 for PI3Kbeta (unknown origin) to recombinant human VPS34
[25] = AUC (0 to infinity) in C57BL/6 mouse at 2 mg/kg, iv; type: ADME, organism-based; set-up: dose 2 mg/kg, route intravenous, time infinity; conditions: in vivo; in short: as §1
[26] = organism: Homo sapiens; assay: Selectivity ratio of IC50 for PI3Kdelta (unknown origin) to recombinant human VPS34
[27] = biological target: T2, Phosphatidylinositol 3-kinase catalytic subunit type 3; assay: Inhibition of VPS34 in human DLD1 cells assessed as prevention of NDP52 protein degradation at 1 to 10 uM incubated for 24 hrs by Western blot analysis; type: cell-based; conditions: DLD-1
[28] = Volume of distribution at steady state in C57BL/6 mouse at 2 mg/kg, iv; type: ADME, organism-based; conditions: in vivo, read-out: Vdss; in short: as §1
[29] = Cmax in C57BL/6 mouse at 10 mg/kg, po; type: ADME, organism-based; set-up: dose 10 mg/kg, route oral; conditions: in vivo; in short: as §1
[30] = Systemic clearance in C57BL/6 mouse at 10 mg/kg, po; type: ADME, organism-based; conditions: in vivo; in short: as §1
[31] = biological target: T2, Phosphatidylinositol 3-kinase catalytic subunit type 3; assay: Inhibition of VPS34 in human DLD1 cells assessed as prevention of p62 degradation at 1 to 10 uM incubated for 24 hrs by Western blot analysis; type: cell-based; conditions: DLD-1
[32] = system: Mus musculus; assay: Systemic clearance in C57BL/6 mouse at 10 mg/kg, po relative to hepatic blood flow; type: ADME, organism-based, Liver; conditions: in vivo; in short: as §1

Sequence of Phosphatidylinositol 4,5-bisphosphate 3-kinase catalytic subunit beta isoform (P42338 whole entry, canonical isoform): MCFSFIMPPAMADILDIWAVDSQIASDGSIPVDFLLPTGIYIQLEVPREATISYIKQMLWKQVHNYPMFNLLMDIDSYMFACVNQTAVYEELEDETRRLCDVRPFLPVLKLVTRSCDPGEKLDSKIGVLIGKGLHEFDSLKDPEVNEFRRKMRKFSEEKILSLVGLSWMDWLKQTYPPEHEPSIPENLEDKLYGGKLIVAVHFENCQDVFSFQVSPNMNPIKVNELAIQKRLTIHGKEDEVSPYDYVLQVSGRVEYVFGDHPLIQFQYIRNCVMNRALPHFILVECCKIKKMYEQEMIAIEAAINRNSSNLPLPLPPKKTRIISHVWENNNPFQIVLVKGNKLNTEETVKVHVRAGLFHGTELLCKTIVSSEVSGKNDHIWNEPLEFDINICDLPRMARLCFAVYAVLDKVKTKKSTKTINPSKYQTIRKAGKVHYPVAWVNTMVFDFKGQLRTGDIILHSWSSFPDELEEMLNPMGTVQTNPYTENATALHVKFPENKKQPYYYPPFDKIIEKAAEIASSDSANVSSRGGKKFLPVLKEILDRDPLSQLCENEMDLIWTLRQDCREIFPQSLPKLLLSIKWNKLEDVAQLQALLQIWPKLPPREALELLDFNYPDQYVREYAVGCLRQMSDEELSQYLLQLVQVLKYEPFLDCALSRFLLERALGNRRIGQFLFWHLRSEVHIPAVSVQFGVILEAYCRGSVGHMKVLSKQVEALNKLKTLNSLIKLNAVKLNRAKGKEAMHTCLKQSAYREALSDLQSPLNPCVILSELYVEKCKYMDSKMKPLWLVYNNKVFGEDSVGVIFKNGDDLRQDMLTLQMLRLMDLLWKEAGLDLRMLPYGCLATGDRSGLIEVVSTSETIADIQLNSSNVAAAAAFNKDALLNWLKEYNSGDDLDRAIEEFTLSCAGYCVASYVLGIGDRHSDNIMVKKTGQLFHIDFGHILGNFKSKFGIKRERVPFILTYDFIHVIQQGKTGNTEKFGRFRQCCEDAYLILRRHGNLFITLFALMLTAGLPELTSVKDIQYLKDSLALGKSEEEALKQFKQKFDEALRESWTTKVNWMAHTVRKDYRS

Which IC50 [1] does the source give for `CNc1ncc(-c2ccnc(N[C@H]3CC[C@H](O)CC3)n2)c(CC2CC2)n1` here?
Its IC50 is over 9.1 µM.

And the IC50 [2]?
Its IC50 is 3.8 µM.

What about the IC50 [3] of the same compound?
Its IC50 is 7 µM.

And the CLint scaled [4]?
Its CLint scaled is 82.6 mL/min/kg.

And the IC50 [5]?
Its IC50 is 8.5 µM.

And the IC50 [6]?
Its IC50 is 6.2 µM.

What does the source list for `CNc1ncc(-c2ccnc(Nc3ccncc3)n2)c(CC2CC2)n1`?
IC50 [7]: 0.014 µM; IC50 [1]: > 9.1 µM; IC50 [3]: 2.9 µM; CLint scaled [4]: 86.7 mL/min/kg; IC50 [5]: 1.9 µM; IC50 [6]: 6.8 µM

With `CNc1ncc(-c2ccnc(NC3CCCCC3)n2)c(CC2CC2)n1` as the compound, how does the IC50 [8] read?
Its IC50 is 3.4 µM.

Which inhibition [9] does the source give for `CC(C)(O)CNc1ncc(-c2ccnc(Nc3ccncc3)n2)c(CC2CC2)n1` here?
Its inhibition is “Active”.

What about the inhibition [10] of the same compound?
Its inhibition is “tde”.

And the IC50 [7]?
Its IC50 is 0.025 µM.

And the Activity [11]?
The Activity was “inactive”.

What about the Tmax [12] of the same compound?
The Tmax was 42 min.

What about the inhibition [13] of the same compound?
Its inhibition is “Active”.

And the inhibition [14]?
Its inhibition is “Active”.

What about the Ratio IC50 [15] of the same compound?
The Ratio IC50 was over 100.

And the Ratio IC50 [16]?
Its Ratio IC50 is over 100.

What about the IC50 [3] of the same compound?
The IC50 was 0.82 µM.

And the inhibition [17]?
Its inhibition is “Active”.

And the bioavailability [18]?
Its bioavailability is 47%.

What about the Ratio IC50 [19] of the same compound?
The Ratio IC50 was 10.

And the AUC(0-inf) [20]?
Its AUC(0-inf) is 6.73 µM·h.

And the inhibition [21]?
The inhibition was “Active”.

And the CLint scaled [4]?
Its CLint scaled is 63.2 mL/min/kg.

What about the half-life [22] of the same compound?
The half-life was 72 min.

And the clearance [23]?
Its clearance is 30 mL/min/kg.

And the Ratio IC50 [24]?
The Ratio IC50 was over 100.

And the AUC(0-inf) [25]?
The AUC(0-inf) was 2.85 µM·h.

What about the Ratio IC50 [26] of the same compound?
The Ratio IC50 was 40.

What about the inhibition [27] of the same compound?
Its inhibition is “Active”.

And the Vd [28]?
The Vd was 1.5 L/kg.

What about the Cmax [29] of the same compound?
The Cmax was 2990 nM.

What about the CL/F [30] of the same compound?
The CL/F was 30 mL/min/kg.

What about the inhibition [31] of the same compound?
The inhibition was “Active”.

And the CL [32]?
Its CL is 33%.

For `CNc1ncc(-c2ccnc(Nc3ccccc3)n2)c(CC2CC2)n1`, which IC50 [8] is on record?
The IC50 was 0.29 µM.

For `Nc1ncc(-c2ccnc(Nc3ccncc3)n2)c(CC2CC2)n1`, which inhibition [9] is on record?
The inhibition was “Active”.

What about the inhibition [13] of the same compound?
The inhibition was “Active”.

And the inhibition [21]?
Its inhibition is “Active”.

What about the CLint scaled [4] of the same compound?
Its CLint scaled is 72.8 mL/min/kg.

What about the inhibition [27] of the same compound?
The inhibition was “Active”.

What about the inhibition [31] of the same compound?
The inhibition was “Active”.

For `CNc1ncc(-c2ccnc(NCCCO)n2)c(CC2CC2)n1`, which IC50 [8] is on record?
The IC50 was 6.3 µM.
